Data reported in ChEMBL document CHEMBL3351585, “Design, synthesis and biological evaluation of novel peptides with anti-cancer and drug resistance-reversing activities” (Eur J Med Chem, 2015).

Columns and labels:
[1] = Toxicity in rabbit erythrocytes assessed as induction of hemolysis at 160 uM incubated for 1 hr by microplate reader assay; type: cell-based, Oryctolagus cuniculus; details: erythrocyte
How it was run: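 Rabbit red blood cells in PBS were mixed 1:1 by volume with peptide solution and incubated 1 h at 37 °C, then spun at 1000 g for 5 min. Hemoglobin in the supernatant was read at 540 nm. PBS defined 0% hemolysis and 0.1% Triton X-100 defined 100%.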

[2] = Retention time of the compound by UPLC method; type: physicochemical
[3] = Cytotoxicity against human GES-1 cells after 48 hrs by MTT assay; type: cell-based; details: GES1, 48 h
How it was run: (§1)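 Cells grown in RPMI1640 with 10% heat-inactivated FBS and 1% penicillin-streptomycin at 37 °C, 5% CO2. Log-phase cells were seeded at 5 × 10^3/well 24 h before treatment, exposed to a range of peptide concentrations for 48 h, then given MTT for 4 h. Formazan was dissolved in DMSO and A490 read. Survival was computed relative to untreated wells, and IC50 taken from the survival curve.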

MCF7 = test: Anticancer activity against human MCF7 cells after 48 hrs by MTT assay; type: functional, cell-based; details: MCF7, 48 h; how it was run: as §1
K562 = test: Anticancer activity against human K562 cells after 48 hrs by MTT assay; type: functional, cell-based; details: K562, 48 h; how it was run: as §1
[4] = Anticancer activity against human K562/ADR cells after 48 hrs by MTT assay; type: functional, cell-based; how it was run: as §1
[5] = Anticancer activity against human MCF7/ADR cells after 48 hrs by MTT assay; type: functional, cell-based; details: NCI/ADR-RES; how it was run: as §1

Row | Compound | Retention_time [2] [min] | IC50 (MCF7) [µM] | IC50 (K562) [µM] | Activity [1] | IC50 [3] [µM] | IC50 [4] [µM] | IC50 [5] [µM]
1 | H-VKRFKKFFRKLKKEV-NH2 | 3.41 | 38.9 | 36.6 | Non-toxic | 104 | – | –
2 | H-VKRFKKFFRKLKKQV-NH2 | 3.31 | 14.5 | 16.2 | Non-toxic | 102 | – | –
3 | H-VKRFKKFFRKLKKAV-NH2 | 3.48 | 8.9 | 8.6 | Non-toxic | 87.1 | – | –
4 | H-VKRFKKFFRKLKKTV-NH2 | 3.44 | 19.1 | 17 | Non-toxic | 110 | – | –

Stronger by IC50 (MCF7), values ahead:

Row | Retention_time [2] [min] | IC50 (MCF7) [µM] | IC50 (K562) [µM] | Compound | Activity [1] | IC50 [3] [µM] | IC50 [4] [µM] | IC50 [5] [µM]
5 | 3.69 | 4.9 | 5 | H-VKRFKKFFRKLKKVV-NH2 | Non-toxic | 64.6 | – | –
6 | 3.74 | 1.3 | 3.7 | H-VKRFKKFFRKLKKFV-NH2 | Non-toxic | 52.5 | – | –
7 | – | 0.36 | 0.45 | COc1cccc2c1C(=O)c1c(O)c3c(c(O)c1C2=O)C[C@@](O)(C(=O)CO)C[C@@H]3O[C@H]1C[C@H](N)[C@H](O)[C@H](C)O1 [DOXORUBICIN] | – | 0.53 | 67.6 | 52.5
